The source of these data is ChEMBL document CHEMBL1765020, “Synthesis and structure-affinity relationships of novel dibenzylideneacetone derivatives as probes for β-amyloid plaques” (J Med Chem, 2011).

Experiment [1] can be described thus: Displacement of [125I]IMPY from amyloid beta (1 to 42) aggregate after 2 hrs by gamma counting. Put shortly:
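Competition binding in 1 mL PBS (0.2 M, pH 7.4). Aggregated Aβ1-42 fibrils (60 nM final) with [125I]IMPY and inhibitor at 10^-5 to 10^-10 M, added in ethanol. Nonspecific binding was defined with 1 μM IMPY. Incubated 2 h at 37 °C with shaking, then vacuum-filtered through glass fibre filters and the bound fraction gamma-counted. IC50 was converted to Ki by Cheng-Prusoff; triplicate, mean ± SD.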

In experiment [2] the target is Amyloid-beta precursor protein (Homo sapiens) (UniProt P05067). Description: Binding affinity to amyloid beta (1 to 42) aggregate in cortex of Alzheimer disease patient brain by autoradiography. As to conditions: tested as the 125I-labelled form. The gist of the method: (§1)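 Human postmortem temporal-lobe paraffin sections were used: AD patient and normal control (person). They were deparaffinized (xylene, graded ethanol), held 30 min in PBS 0.2 M pH 7.4, incubated 1 h at room temperature with radiotracer (5 μCi/100 μL), washed 3 min in 40% ethanol, rinsed, dried and exposed to an imaging plate overnight.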
Chain of Amyloid-beta precursor protein (Homo sapiens) (P05067 whole entry): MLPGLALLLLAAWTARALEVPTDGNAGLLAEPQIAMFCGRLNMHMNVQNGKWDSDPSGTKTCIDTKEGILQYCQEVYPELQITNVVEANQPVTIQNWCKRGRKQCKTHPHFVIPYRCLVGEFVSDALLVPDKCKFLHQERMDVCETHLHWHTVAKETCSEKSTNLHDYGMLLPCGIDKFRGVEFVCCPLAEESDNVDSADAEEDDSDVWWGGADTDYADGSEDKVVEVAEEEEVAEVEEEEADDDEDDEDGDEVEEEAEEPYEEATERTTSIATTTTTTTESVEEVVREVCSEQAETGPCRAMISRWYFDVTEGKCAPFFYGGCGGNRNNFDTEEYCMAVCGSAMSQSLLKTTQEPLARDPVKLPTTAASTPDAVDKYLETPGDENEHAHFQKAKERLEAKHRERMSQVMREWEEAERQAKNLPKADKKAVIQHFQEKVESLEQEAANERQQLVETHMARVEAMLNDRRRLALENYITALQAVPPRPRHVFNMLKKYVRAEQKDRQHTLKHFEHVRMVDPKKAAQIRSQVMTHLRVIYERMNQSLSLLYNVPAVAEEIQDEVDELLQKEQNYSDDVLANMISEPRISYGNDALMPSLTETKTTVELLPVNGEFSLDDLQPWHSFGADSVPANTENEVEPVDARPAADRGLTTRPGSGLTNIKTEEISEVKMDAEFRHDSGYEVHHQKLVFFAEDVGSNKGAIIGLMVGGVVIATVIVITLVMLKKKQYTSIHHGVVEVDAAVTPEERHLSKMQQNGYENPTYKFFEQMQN

For experiment [3] the target is unchanged. As to the kind of experiment: Binding affinity to amyloid beta (1 to 42) aggregate in white matter of Alzheimer disease patient brain by autoradiography. The experiment is classed as tissue-based. As to conditions: tested as the 125I-labelled form. The gist of the method: as §1
For experiment [4] the target is unchanged. Description: Binding affinity to amyloid beta (1 to 42) aggregate in cortex of Alzheimer disease patient brain by immunohistochemical staining using amyloid beta antibody BC05. As to conditions: tested as the 125I-labelled form. Put shortly: (§2)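 Plaque presence and location in the AD patient temporal-lobe sections were confirmed by immunohistochemistry with monoclonal anti-Aβ1-42 antibody BC05.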

The target is the same in experiment [5]. Description: Binding affinity to amyloid beta (1 to 42) aggregate in white matter of Alzheimer disease patient brain by immunohistochemical staining using amyloid beta antibody BC05. The experiment is classed as tissue-based. As to conditions: tested as the 125I-labelled form. Put shortly: as §2

Molecules are shown by their SMILES. Active and inactive are the calls of the source. The rule behind the calls is not given here.

`CN(C)c1ccc(/C=C/C(=O)/C=C/c2ccc(I)cc2)cc1` returned a Ki in experiment [1] of 0.9 nM. For the same molecule, the result in experiment [2], in experiment [3], in experiment [4] and in experiment [5] was Active.

In experiment [1], `CNc1ccc(/C=C/C(=O)/C=C/c2ccc(I)cc2)cc1` registered a Ki of 2.8 nM. For the same molecule, the outcome in experiment [2], in experiment [3], in experiment [4] and in experiment [5] was Active.
